Reference: ChEMBL document CHEMBL1124013, “Anticonvulsant activities of phenyl-substituted bicyclic 2,4-oxazolidinediones and monocyclic models. Comparison with binding to the neuronal voltage-dependent sodium channel” (J Med Chem, 1988)
Active and inactive are the calls of the source. The rule behind the calls is not given here.

Key:
Mus musculus [1] = assay: Anticonvulsant activity in mice, induced by subcutaneous administration of Metrazol for Phase-I screening; active at 100 mg/kg; assay type: functional, organism-based; parameters: dose 100 mg/kg
How it was run: (§1)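 Phase I qualitative screen run by the NINCDS Anticonvulsant Drug Development Program. Mice (1-4 per group) received 30, 100 or 300 mg/kg ip as suspensions in 30% polyethylene glycol 400 unless otherwise noted. Testing was 30 min after dosing in the MES, subcutaneous Metrazol or rotorod toxicity model.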

[2] = biological target: Sodium channel alpha subunits; brain (Types I, II, III) (Rattus norvegicus, UniProt P04775+P04774+P08104); assay: In vitro inhibition of [3H]-BTX-B binding to sodium channels in rat brain synapto-neurosomes; assay type: tissue-based
How it was run: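 Rat cerebral cortex synaptoneurosomes were prepared by glass-glass homogenization in choline chloride/HEPES/glucose/MgSO4/KCl buffer, then spun at 1000g for 15 min at 4 °C. Incubation was 40 min at 25 °C with 10 nM [3H]BTX-B, 50 µg/mL scorpion venom, about 980 µg protein and varying compound concentrations (final MeOH <1%). Bound label was collected by filtration and scintillation counting. Nonspecific binding was taken with 250 µM veratridine. IC50 is the concentration giving 50% inhibition of specific binding.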

Mus musculus [3] = assay: Rotarod toxicity test in Phase-I screening was determined; active at 100 mg/kg; assay type: organism-based; parameters: dose 100 mg/kg; details: in vivo; how it was run: as §1
[4] = Rotarod toxicity test for the compound in Phase-II screening was determined; assay type: organism-based; details: mouse, in vivo
Mus musculus [5] = assay: Anticonvulsant activity in mice, (induced by subcutaneous administration of Metrazol) after 0.25 hr of administration, for Phase-II screening; assay type: functional; details: sc
How it was run: (§2)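 Phase II quantitative evaluation in mice by the NINCDS program. Dosing was ip as suspensions in 0.5% methylcellulose or 30% polyethylene glycol 400. ED50 (MES or subcutaneous Metrazol) or TD50 (rotorod) in mg/kg was derived with 95% confidence intervals, measured at the stated time after administration.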

Mus musculus [6] = assay: Anticonvulsant activity in mice(induced by maximal electroshock) after 0.25 hr of administration, for Phase-II screening; assay type: functional; how it was run: as §2
Mus musculus [7] = assay: Anticonvulsant activity in mice, induced by maximal electroshock for Phase-I screening; active at 100 mg/kg; assay type: functional, organism-based; parameters: dose 100 mg/kg; how it was run: as §1
Mus musculus [8] = assay: Anticonvulsant activity in mice, (induced by subcutaneous administration of Metrazol.) after 0.25 hr of administration, for Phase-II screening; assay type: functional; details: sc; how it was run: as §2
Mus musculus [9] = assay: Anticonvulsant activity in mice, induced by maximal electroshock for Phase-I screening; Active at 100 mg/kg; assay type: functional, organism-based; parameters: dose 100 mg/kg; how it was run: as §1
Mus musculus [10] = assay: Anticonvulsant activity in mice, induced by subcutaneous administration of Metrazol for Phase-I screening; Active at 300 mg/kg; assay type: functional, organism-based; parameters: dose 300 mg/kg; how it was run: as §1
Mus musculus [11] = assay: Rotarod toxicity test in Phase-I screening was determined; Active at 300 mg/kg; assay type: organism-based; parameters: dose 300 mg/kg; details: in vivo; how it was run: as §1
Mus musculus [12] = assay: Anticonvulsant activity in mice(induced by maximal electroshock )after 0.25 hr of administration, for Phase-II screening; assay type: functional; how it was run: as §2
Mus musculus [13] = assay: Anticonvulsant activity in mice, induced by maximal electroshock for Phase-I screening; Inactive up to 300 mg/kg; assay type: functional, organism-based; parameters: dose 300 mg/kg
How it was run: (§3)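 NINCDS Anticonvulsant Drug Development Program qualitative phase I screen in mice (1-4 per dose) at 30, 100 and 300 mg/kg, given ip as suspensions in 30% PEG 400 (some in 0.5% methylcellulose). Challenge 30 min post-dose with maximal electroshock or subcutaneous Metrazol.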

Mus musculus [14] = assay: Rotarod toxicity test in Phase-I screening was determined; Inactive up to 300 mg/kg; assay type: organism-based; parameters: dose 300 mg/kg; details: in vivo; how it was run: as §1
Mus musculus [15] = assay: Anticonvulsant activity in mice, (induced by subcutaneous administration of Metrazol.) after 0.25 hr of administration, for Phase-II screening; Inactive; assay type: functional, organism-based; how it was run: as §2
Mus musculus [16] = assay: Anticonvulsant activity in mice(induced by maximal electroshock )after 1 hr (tested for rotarod test only) of administration, for Phase-II screening; assay type: functional
Mus musculus [17] = assay: Anticonvulsant activity in mice, (induced by subcutaneous administration of Metrazol.) after 1 hr (tested for rotarod test only) of administration, for Phase-II screening; assay type: functional; details: sc
Mus musculus [18] = assay: Anticonvulsant activity in mice(induced by maximal electroshock )after 0.5 hr of administration, for Phase-II screening; assay type: functional; how it was run: as §2
Mus musculus [19] = assay: Anticonvulsant activity in mice, (induced by subcutaneous administration of Metrazol.) after 0.5 hr of administration, for Phase-II screening; assay type: functional; details: sc; how it was run: as §2
Mus musculus [20] = assay: Anticonvulsant activity in mice, induced by maximal electroshock for Phase-I screening; Active at 300 mg/kg; assay type: functional, organism-based; parameters: dose 300 mg/kg; how it was run: as §1
Mus musculus [21] = assay: Anticonvulsant activity in mice(induced by maximal electroshock )after 2 hr of administration, for Phase-II screening; assay type: functional; how it was run: as §2
Mus musculus [22] = assay: Anticonvulsant activity in mice, (induced by subcutaneous administration of Metrazol.) after 2 hr of administration, for Phase-II screening; Inactive; assay type: functional, organism-based; how it was run: as §2
Mus musculus [23] = assay: Anticonvulsant activity in mice, induced by subcutaneous administration of Metrazol for Phase-I screening; Active at 30 mg/kg; assay type: functional, organism-based; parameters: dose 30 mg/kg; how it was run: as §1
Mus musculus [24] = assay: Rotarod toxicity test in Phase-I screening was determined; Active at 30 mg/kg; assay type: organism-based; parameters: dose 30 mg/kg; details: in vivo; how it was run: as §1
Mus musculus [25] = assay: Anticonvulsant activity in mice, induced by subcutaneous administration of Metrazol for Phase-I screening; Inactive up to 300 mg/kg; assay type: functional, organism-based; parameters: dose 300 mg/kg; how it was run: as §3
Mus musculus [26] = assay: Anticonvulsant activity in mice, induced by subcutaneous administration of Metrazol for Phase-I screening; Active at 100 mg/kg; assay type: functional, organism-based; parameters: dose 100 mg/kg; how it was run: as §1
Mus musculus [27] = assay: Anticonvulsant activity in mice (induced by maximal electroshock )after 0.5 hr of administration, for Phase-II screening; assay type: functional; how it was run: as §2

O=C1O[C@]2(c3ccccc3)CCCCCN1C2=O
scMet (Mus musculus [1]): Active
IC50 [2]: 160 µM
Rotorod (Mus musculus [3]): Active
TD50 [4]: 147 mg/kg
ED50 (Mus musculus [5]): 45 mg/kg
ED50 (Mus musculus [6]): 66 mg/kg
MES (Mus musculus [7]): Active

O=C1NCCCCCC1(O)c1ccccc1 (stereo not given)
ED50 (Mus musculus [8]): 108 mg/kg
MES (Mus musculus [9]): Active
scMet (Mus musculus [10]): Active
IC50 [2]: > 800 µM
Rotorod (Mus musculus [11]): Active
ED50 (Mus musculus [12]): 80 mg/kg
TD50 [4]: 199 mg/kg

O=C1NCCCCC1(O)c1ccccc1 (stereo not given)
ED50 (Mus musculus [8]): 74 mg/kg
MES (Mus musculus [9]): Active
scMet (Mus musculus [10]): Active
IC50 [2]: > 800 µM
Rotorod (Mus musculus [11]): Active
ED50 (Mus musculus [12]): 63 mg/kg
TD50 [4]: 210 mg/kg

O=C1O[C@@]2(c3ccccc3)CCCCN1C2=O
scMet (Mus musculus [10]): Active
MES (Mus musculus [13]): inactive
IC50 [2]: 380 µM
Rotorod (Mus musculus [14]): Not Active

NC(=O)N1c2ccccc2C=Cc2ccccc21 [CARBAMAZEPINE]
IC50 [2]: 131 µM
ED50 (Mus musculus [15]): inactive
ED50 (Mus musculus [12]): 9 mg/kg

CN1C(=O)OC(C)(C)C1=O [TRIMETHADIONE]
ED50 (Mus musculus [16]): 627 mg/kg
IC50 [2]: > 1000 µM
ED50 (Mus musculus [17]): 300 mg/kg
TD50 [4]: 819 mg/kg

CN1CCCC(O)(c2ccccc2)C1=O (stereo not given)
MES (Mus musculus [9]): Active
scMet (Mus musculus [10]): Active
ED50 (Mus musculus [18]): 84 mg/kg
IC50 [2]: > 800 µM
TD50 [4]: ~350 mg/kg
Rotorod (Mus musculus [14]): Not Active
ED50 (Mus musculus [19]): 128 mg/kg

CCOC(=O)N1CCCC(OC)(c2ccccc2)C1=O (stereo not given)
MES (Mus musculus [20]): Active
scMet (Mus musculus [10]): Active
ED50 (Mus musculus [18]): 225 mg/kg
IC50 [2]: 590 µM
TD50 [4]: > 300 mg/kg
Rotorod (Mus musculus [14]): Not Active
ED50 (Mus musculus [19]): 124 mg/kg

O=C1NC(=O)C(c2ccccc2)(c2ccccc2)N1 [PHENYTOIN]
IC50 [2]: 40 µM
ED50 (Mus musculus [21]): 10 mg/kg
ED50 (Mus musculus [22]): inactive

COC1(c2ccccc2)CCCNC1=O (stereo not given)
MES (Mus musculus [9]): Active
scMet (Mus musculus [10]): Active
ED50 (Mus musculus [18]): 120 mg/kg
IC50 [2]: > 800 µM
Rotorod (Mus musculus [11]): Active
TD50 [4]: 239 mg/kg
ED50 (Mus musculus [19]): 50 mg/kg

CCC1(c2ccccc2)OC(=O)N(C)C1=O (stereo not given)
MES (Mus musculus [20]): Active
scMet (Mus musculus [23]): Active
ED50 (Mus musculus [18]): 124 mg/kg
IC50 [2]: 500 µM
TD50 [4]: 504 mg/kg
Rotorod (Mus musculus [24]): Active
ED50 (Mus musculus [19]): 45 mg/kg

O=C1NCCCC1(O)c1ccccc1 (stereo not given)
MES (Mus musculus [13]): inactive
IC50 [2]: > 800 µM
scMet (Mus musculus [25]): inactive
Rotorod (Mus musculus [14]): Not Active

CCOC(=O)N1CCCCC(O)(c2ccccc2)C1=O (stereo not given)
MES (Mus musculus [9]): Active
scMet (Mus musculus [26]): Active
IC50 [2]: 640 µM
Rotorod (Mus musculus [11]): Active
ED50 (Mus musculus [12]): 84 mg/kg
TD50 [4]: 216 mg/kg

CCC1(c2ccccc2)OC(=O)NC1=O (stereo not given)
MES (Mus musculus [20]): Active
ED50 (Mus musculus [27]): 86 mg/kg
scMet (Mus musculus [23]): Active
IC50 [2]: > 800 µM
TD50 [4]: 164 mg/kg
Rotorod (Mus musculus [24]): Active
ED50 (Mus musculus [19]): 39 mg/kg
